According to ChEMBL document CHEMBL2375304, “Synthesis and anticancer activity of novel 2-pyridyl hexahyrocyclooctathieno[2,3-d]pyrimidine derivatives” (2013):

What was measured:
Format in all cases: functional
SNB-75 [1] = test: Growth inhibition of human SNB75 cells at 10^-5 M after 48 hrs by Sulforhodamine B assay relative to control; details: SNB-75, 48 h, read-out: GI
In short: (§1)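 Single-dose primary screen at 10⁻⁵ M across 49 lines. Cells were plated 24 h beforehand, with a TCA-fixed time-zero plate, then exposed 48 h at 37 °C, 5% CO2. Cells were fixed with cold TCA, stained with SRB and read at 515 nm. Percent growth was calculated against time-zero and untreated-control absorbances.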

HCT-15 = test: Growth inhibition of human HCT15 cells at 10^-5 M after 48 hrs by Sulforhodamine B assay relative to control; details: HCT-15, 48 h, read-out: GI
In short: (§2)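 Single-dose screen at 10⁻⁵ M. Cells are preincubated 24 h at 37 °C in 5% CO2, then exposed to the compound, diluted from a DMSO stock into medium with gentamicin, for 48 h. Adherent cells are fixed with cold TCA (final 10%) and suspension cells with TCA (final 16%). Cells are stained with 0.4% SRB in 1% acetic acid and bound dye is read at 515 nm. Percent growth inhibition is taken against control wells and time-zero plates.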

RPMI-8226 = test: Growth inhibition of human RPMI8226 cells at 10^-5 M after 48 hrs by Sulforhodamine B assay relative to control; details: RPMI-8226, 48 h, read-out: GI; in short: as §1
T47D [2] = test: Growth inhibition of human T47D cells at 10^-5 M after 48 hrs by Sulforhodamine B assay relative to control; details: read-out: GI
In short: (§3)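 Single-dose stage: compound tested at 10⁻⁵ M in the 49-cell-line panel. Cells grew 24 h at 37 °C, 5% CO₂ before drug addition. Drug stock was in DMSO at 400-fold, diluted in medium with gentamicin. After 48 h exposure, adherent cells were fixed with cold TCA (10% final) and stained with 0.4% SRB in 1% acetic acid. Dye was solubilized in 10 mM Tris, read at 515 nm. Growth percentage was taken relative to untreated control and time-zero plates.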

MCF7 [3] = test: Growth inhibition of human MCF7 cells at 10^-5 M after 48 hrs by Sulforhodamine B assay relative to control; details: MCF7, 48 h, read-out: GI; in short: as §2
UO-31 = test: Growth inhibition of human UO31 cells at 10^-5 M after 48 hrs by Sulforhodamine B assay relative to control; details: UO-31, 48 h, read-out: GI; in short: as §3
RXF 393 [4] = test: Growth inhibition of human RXF393 cells at 10^-5 M after 48 hrs by Sulforhodamine B assay relative to control; details: RXF 393, 48 h, read-out: GI; in short: as §1
786-0 = test: Growth inhibition of human 786-0 cells at 10^-5 M after 48 hrs by Sulforhodamine B assay relative to control; details: 786-0, 48 h, read-out: GI; in short: as §2
MDA-MB-435 = test: Growth inhibition of human MDA-MB-435 cells at 10^-5 M after 48 hrs by Sulforhodamine B assay relative to control; details: MDA-MB-435, 48 h, read-out: GI; in short: as §2
MDA-MB-468 = test: Growth inhibition of human MDA-MB-468 cells after 48 hrs by Sulforhodamine B assay; details: MDA-MB-468, 48 h
In short: (§4)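 Cells were preincubated 24 h at 37 °C, 5% CO2, and a time-zero plate was TCA-fixed. Five concentrations were made by serial dilution from a DMSO stock (400-fold the top concentration) and incubated 48 h. Adherent cells were fixed with 10% final TCA and suspension cells with 16%. Plates were stained with 0.4% SRB and read at 515 nm. GI50 is the concentration giving 50% reduction in net protein increase versus control.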

T47D [5] = test: Growth inhibition of human T47D cells after 48 hrs by Sulforhodamine B assay; in short: as §4
MCF7 [6] = test: Growth inhibition of human MCF7 cells after 48 hrs by Sulforhodamine B assay; details: MCF7, 48 h
In short: (§5)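 Five-concentration SRB assay using 10-fold or ½-log serial dilutions from a DMSO stock. Exposure is 48 h at 37 °C in 5% CO2 after 24 h preincubation. TCA fixation is followed by SRB staining and a reading at 515 nm. Percentage growth is computed from time-zero, control and treated absorbances. GI50 is the concentration where [(Ti−Tz)/(C−Tz)]×100 = 50, read from the plot against log concentration.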

DU-145 = test: Growth inhibition of human DU145 cells after 48 hrs by Sulforhodamine B assay; details: DU-145, 48 h; in short: as §5
RXF 393 [7] = test: Growth inhibition of human RXF393 cells after 48 hrs by Sulforhodamine B assay; details: RXF 393, 48 h; in short: as §4
A498 = test: Growth inhibition of human A498 cells after 48 hrs by Sulforhodamine B assay; details: A498, 48 h; in short: as §5
SK-OV-3 = test: Growth inhibition of human SKOV3 cells after 48 hrs by Sulforhodamine B assay; details: SK-OV-3, 48 h; in short: as §4
[8] = Growth inhibition of human NCI-ADR-RES cells after 48 hrs by Sulforhodamine B assay; in short: as §4
OVCAR-4 = test: Growth inhibition of human OVCAR4 cells after 48 hrs by Sulforhodamine B assay; details: OVCAR-4, 48 h; in short: as §4
M14 = test: Growth inhibition of human M14 cells after 48 hrs by Sulforhodamine B assay; details: M14, 48 h; in short: as §5
U-251 = test: Growth inhibition of human U251 cells after 48 hrs by Sulforhodamine B assay; details: U-251, 48 h
In short: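 Five-concentration stage in the […]-cell-line panel, using 10-fold or ½-log serial dilutions made from a DMSO stock (400-fold). Cells were preincubated 24 h at 37 °C, then drug-exposed 48 h. A time-zero plate was fixed with TCA at dosing, adherent cells were fixed with cold TCA (10% final), and protein was stained with SRB, absorbance 515 nm. GI50 was where [(Ti−Tz)/(C−Tz)]×100 = 50, from the percent growth vs log concentration plot, expressed as log10 GI50.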

SNB-75 [9] = test: Growth inhibition of human SNB75 cells after 48 hrs by Sulforhodamine B assay; details: SNB-75, 48 h; in short: as §4
HCT-116 = test: Growth inhibition of human HCT116 cells after 48 hrs by Sulforhodamine B assay; details: HCT-116, 48 h; in short: as §5
SR [10] = test: Growth inhibition of human SR cells after 48 hrs by Sulforhodamine B assay; in short: as §4
HOP-92 = test: Growth inhibition of human HOP92 cells at 10^-5 M after 48 hrs by Sulforhodamine B assay relative to control; details: HOP-92, 48 h, read-out: GI; in short: as §2
SR [11] = test: Growth inhibition of human SR cells at 10^-5 M after 48 hrs by Sulforhodamine B assay relative to control; details: read-out: GI; in short: as §1
Malme-3M = test: Growth inhibition of human MALME-3M cells after 48 hrs by Sulforhodamine B assay; in short: as §5
SNB-19 = test: Growth inhibition of human SNB19 cells after 48 hrs by Sulforhodamine B assay; details: SNB-19, 48 h; in short: as §4
SF-295 = test: Growth inhibition of human SF295 cells after 48 hrs by Sulforhodamine B assay; details: SF-295, 48 h; in short: as §4

Structure (SMILES) | inhibition of growth at 10 µM (SNB-75 [1]) [%] | inhibition of growth at 10 µM (HCT-15) [%] | inhibition of growth at 10 µM (RPMI-8226) [%] | inhibition of growth at 10 µM (T47D [2]) [%] | inhibition of growth at 10 µM (MCF7 [3]) [%] | inhibition of growth at 10 µM (UO-31) [%] | inhibition of growth at 10 µM (786-0) [%] | inhibition of growth at 10 µM (MDA-MB-435) [%] | GI50 (MDA-MB-468) [µM] | GI50 (T47D [5]) [µM] | GI50 (MCF7 [6]) [µM] | GI50 (DU-145) [µM] | GI50 (RXF 393 [7]) [µM] | GI50 (A498) [µM] | GI50 (SK-OV-3) [µM] | GI50 [8] [µM] | GI50 (OVCAR-4) [µM] | GI50 (M14) [µM] | GI50 (U-251) [µM] | GI50 (SNB-75 [9]) [µM] | other results
COc1ccc(N2CCN(c3nc(-c4ccncc4)nc4sc5c(c34)CCCCCC5)CC2)cc1 | -13.7 | 17.7 | 28.8 | 27 | 18.1 | 11.1 | 11.1 | 4.86 |  |  |  |  |  |  |  |  |  |  |  |  | inhibition of growth at 10 µM (RXF 393 [4]): 17.2%
COc1ccc(N2CCN(c3nc(-c4ccccn4)nc4sc5c(c34)CCCCCC5)CC2)cc1 |  |  |  |  |  |  |  |  | 4.07 | 6.31 | 3.16 | 28.2 | > 100 | 3.31 | > 100 | 4.79 | 8.51 | 5.37 | 4.27 | 26.3 | GI50 (HCT-116): 3.24 µM; GI50 (SR [10]): 3.16 µM
c1ccc(N2CCN(c3nc(-c4ccncc4)nc4sc5c(c34)CCCCCC5)CC2)cc1 | -23.8 | 2.1 | 3.42 | 11.7 | 2.49 | 16.1 | 1.77 | 2.52 |  |  |  |  |  |  |  |  |  |  |  |  | inhibition of growth at 10 µM (HOP-92): 33.3%; inhibition of growth at 10 µM (SR [11]): 5.99%; inhibition of growth at 10 µM (RXF 393 [4]): 0.87%
c1ccc(N2CCN(c3nc(-c4ccccn4)nc4sc5c(c34)CCCCCC5)CC2)cc1 | 9.19 | 41.4 | 57.5 | 57.6 | 89.2 | 55.8 | 10.7 | 34.2 |  |  |  |  |  |  |  |  |  |  |  |  | inhibition of growth at 10 µM (HOP-92): 26.8%; inhibition of growth at 10 µM (RXF 393 [4]): 32.2%
CN1CCN(c2nc(-c3ccncc3)nc3sc4c(c23)CCCCCC4)CC1 |  |  |  |  |  |  |  |  | 5.25 | 13.5 | 6.61 | 12.6 | 4.07 | 1.05 | 12 | 8.13 | 12.6 | 5.37 | 9.33 | 1.38 | GI50 (HCT-116): 5.13 µM; GI50 (SR [10]): 2.82 µM
CN1CCN(c2nc(-c3ccccn3)nc3sc4c(c23)CCCCCC4)CC1 | 14.4 | 2.35 | 12.4 | 24.9 | 50.4 | 32.8 | 10 | 4.89 |  |  |  |  |  |  |  |  |  |  |  |  | 
c1cc(-c2nc(N3CCOCC3)c3c4c(sc3n2)CCCCCC4)ccn1 | 0.97 | 20.8 | 32.2 | 19.2 | 28.5 | 38.7 | 32.9 | 0.03 |  |  |  |  |  |  |  |  |  |  |  |  | inhibition of growth at 10 µM (SR [11]): 24.1%
NNc1nc(-c2ccncc2)nc2sc3c(c12)CCCCCC3 | 18.8 | 7.32 | 12.1 | 0.16 | 5.87 | 20.4 | 18.1 | 1.01 |  |  |  |  |  |  |  |  |  |  |  |  | inhibition of growth at 10 µM (SR [11]): 15.7%
c1ccc(-c2nc(N3CCOCC3)c3c4c(sc3n2)CCCCCC4)nc1 |  |  |  |  |  |  |  |  | 4.17 | 4.47 | 3.02 | 6.92 | 8.32 | 1.66 | 9.33 | 0.832 | 4.9 | 4.17 |  | 7.08 | GI50 (Malme-3M): 3.31 µM; GI50 (SNB-19): 8.32 µM; GI50 (SF-295): 3.39 µM; GI50 (HCT-116): 3.72 µM
Clc1nc(-c2ccncc2)nc2sc3c(c12)CCCCCC3 | 9.59 | 0.89 | 0.89 | 6.79 | 3.18 | 13.9 | 0.46 | 3.14 |  |  |  |  |  |  |  |  |  |  |  |  | inhibition of growth at 10 µM (SR [11]): 21.4%
NNc1nc(-c2ccccn2)nc2sc3c(c12)CCCCCC3 |  |  |  |  |  |  |  |  | 3.63 | 5.01 | 3.8 | 9.55 | 6.76 | 1.86 | 30.9 | 0.457 | 10.5 | 5.5 | 4.47 | 12.6 | GI50 (HCT-116): 3.55 µM; GI50 (SR [10]): 3.98 µM
O=c1[nH]c(-c2ccncc2)nc2sc3c(c12)CCCCCC3 |  |  |  |  |  |  |  |  | > 100 |  | > 100 | > 100 | > 100 | > 100 |  |  |  | > 100 | > 100 | 2.69 | GI50 (Malme-3M): > 100 µM; GI50 (SR [10]): > 100 µM
Clc1nc(-c2ccccn2)nc2sc3c(c12)CCCCCC3 | 15 | 15.8 | 4.46 | 57.8 | 46 | 83.6 | 1.61 | 8.64 |  |  |  |  |  |  |  |  |  |  |  |  | inhibition of growth at 10 µM (SR [11]): 33.7%
O=c1[nH]c(-c2ccccn2)nc2sc3c(c12)CCCCCC3 |  |  |  |  |  |  |  |  | 1.66 | 5.5 | 2.45 | 6.76 | 7.41 | 1.32 | > 100 | 0.955 | 5.89 | 4.07 | 2.14 | 85.1 | GI50 (HCT-116): 1.38 µM; GI50 (SR [10]): 0.871 µM
